Source: PubChem BioAssay (several laboratories)
KLK5 inh = blocks human kallikrein 5 protease activity; Q9Y337; 210,000 compounds, 0.59% hits; recombinant hK5, fluorogenic AMC substrate cleavage; inhibition, % at 5 µM;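 active = inhibition of 40% or more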;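 note: 0% = enzyme controls without compound and 100% = no-enzyme blanks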
Thrombin inh = blocks human thrombin protease activity; P00734; alpha-thrombin, Boc-VPR-AMC fluorogenic substrate cleavage; inhibition, % at 5 µM; 220,000 compounds, 0.26% hits;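 active = inhibition at or above 40%; inactive = inhibition below 40%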;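 note: 0% = enzyme with no compound and 100% = wells without enzyme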
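Material: human alpha-thrombin enzyme / Medium: pH 7.5 Tris (50 mM) with NaCl 150 mM, Tween 20 0.05% / Compound: single-point dosing at 5 µM, 0.2% DMSO / Incubation: enzyme reaction carried out at room temperature / Detection: AMC fluorescence, 355/460 nm / Read-out basis: percent inhibition scaled between no-compound controls and no-enzyme blanks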
FXIa inh = blocks human coagulation factor XIa protease activity; inhibition, % at 5 µM; purified FXIa, Boc-Glu-Ala-Arg-AMC fluorogenic substrate; 220,000 compounds, 0.14% hits; P03951; AID 798;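 active = inhibition of at least 40%; inactive = inhibition below 40%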;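 note: fluorescence of freed AMC excited at 355 nm; 0% = enzyme without compound and 100% = no enzyme blank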
Target sequence (P03951 19-387 limits assumed): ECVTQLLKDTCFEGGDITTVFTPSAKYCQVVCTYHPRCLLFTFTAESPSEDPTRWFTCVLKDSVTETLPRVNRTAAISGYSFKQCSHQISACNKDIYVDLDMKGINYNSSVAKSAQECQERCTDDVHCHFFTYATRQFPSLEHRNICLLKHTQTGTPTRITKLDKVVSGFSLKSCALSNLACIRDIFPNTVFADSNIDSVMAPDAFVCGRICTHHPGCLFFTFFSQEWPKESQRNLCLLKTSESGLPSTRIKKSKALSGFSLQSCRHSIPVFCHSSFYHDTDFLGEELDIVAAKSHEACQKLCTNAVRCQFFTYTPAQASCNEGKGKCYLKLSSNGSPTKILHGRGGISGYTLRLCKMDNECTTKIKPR
Target sequence (P03951 388-625 limits assumed): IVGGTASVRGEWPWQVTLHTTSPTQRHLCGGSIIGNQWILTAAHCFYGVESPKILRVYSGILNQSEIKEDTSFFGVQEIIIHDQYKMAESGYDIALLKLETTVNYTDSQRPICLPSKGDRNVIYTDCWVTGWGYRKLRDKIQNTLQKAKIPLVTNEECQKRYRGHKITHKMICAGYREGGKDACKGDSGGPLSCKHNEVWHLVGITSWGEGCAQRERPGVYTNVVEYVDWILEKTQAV
FXIIa inh = factor XIIa (human) inhibition; P00748; purified FXIIa, Boc-QGR-AMC fluorogenic substrate, 2 h; inhibition, % at 5 µM; 220,000 compounds, 0.3% hits; AID 800; in the data active = inhibition above about 40%;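 note: 0% = enzyme with no compound and 100% = blank without enzyme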
m-calpain inh = calpain II (pig) inhibition; purified calpain II, fluorogenic peptide substrate, 30 min; inhibition, % at 16 µM; 220,000 compounds, 0.37% hits; AID 1236;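 active = inhibition above about 50%, limit read from the data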
* marks the source's active call; other numbers are inactive results; · = no result shown. An excerpt weighted towards active compounds, which were near 1.4% of everything screened.

SMILES	KLK5 inh	Thrombin inh	FXIa inh	FXIIa inh	m-calpain inh
O=C(C1CC(c2ccc(F)cc2)=NO1)N1CCC2(CC1)OCCO2 (centres undefined)	-2.9	-2.8	-9.8	-3.1	-32.4
CSc1ccccc1C(=O)C1CCCN(Cc2ccncc2)C1 (centres undefined)	·	-0.4	-0.9	6.8	-3.5
Clc1ccc2c(N3CCNCC3)ccnc2c1	41.2*	22.8	10.2	20.9	12.8
CN(C(=O)Oc1cccc2cccnc12)c1ccccc1	22.0	16.2	14.3	44.3*	9.2
CC1CCCN(CC(=O)N2CCCc3ccccc32)C1 (centres undefined)	86.9*	27.6	2.0	18.8	24.2
CC(=NCCO)c1c(O)n(C2CCCCC2)c(=O)[nH]c1=O	-23.1	3.4	3.2	21.3	-12.5
CN(C(=O)Oc1ccc(Cl)c2cccnc12)c1ccccc1	-18.1	-0.6	5.3	10.8	-16.6
O=C1NC(=O)C(Cc2cccs2)C(=O)N1	78.2*	2.3	2.6	27.4	6.3
CCN(CC)CCN=Cc1c(O)n(Cc2ccccc2)c(=O)[nH]c1=O	7.3	-7.5	-1.3	-0.4	-11.7
Cc1ccc2c(c1)C1CN(C)CCC1N2C(=O)c1cn(-c2ccccc2)nc1-c1ccccc1 (centres undefined)	-4.9	79.9*	-6.1	7.8	2.2
O=C(Cn1cnc2sc3c(c2c1=O)CCCC3)NCCCC(=O)N1CCC2(CC1)OCCO2	-15.1	-2.9	-17.8	7.3	-5.8
Cc1ccc(C2C(S(C)(=O)=O)=C(O)C(=O)N2c2ccccc2)cc1 (centres undefined) (tested in a mixture with another compound)	44.2*	-0.2	2.4	17.4	18.4
O=C1NC(=S)N(C2CC2)C(=O)/C1=C/c1ccc2c(c1)CCN2CCCCl	20.6	25.2	14.8	42.7*	-21.1
CCN1C(=O)/C(=C/c2ccc3c(c2)CCN3CCCCl)C(=O)NC1=S	-60.3	-1.4	-1.3	0.6	-56.6
CCc1c(C)nc(N)nc1N1N=C1SCC#N	6.7	-0.2	31.5	58.3*	15.2
COC(=O)c1ccccc1-n1c(C)nc2ccccc2c1=O	81.8*	28.4	3.5	16.7	9.9
O=C1NC(=O)N(Cc2ccc(F)cc2)C(=O)/C1=C/c1cccs1	-16.0	1.1	-5.8	1.1	-2.5
OCC#CC[N+]1(CC#Cc2ccccc2)CCOCC1	77.7*	36.1	32.6	30.4	0.7
O=P(C(c1c[nH]c2ccccc12)N1CCOCC1)(N1CCOCC1)N1CCOCC1 (centres undefined)	42.9*	1.0	-4.5	6.3	19.6
N#CC12CNCC1CN=N2 (centres undefined)	-0.8	-0.2	3.1	11.4	3.5
C#CCOc1cc(C2C3=C(COC3=O)Nc3cc4c(cc32)OCO4)ccc1OC (centres undefined)	9.5	3.4	9.5	14.3	-135.1
COc1ccc(C(=O)CN2CCOCC2)cc1F	6.6	-2.1	5.7	-7.4	21.3
O=C(O)c1ccc(N=Cc2c(O)n(Cc3ccc(F)cc3)c(=O)[nH]c2=O)cc1	29.8	32.0	31.0	41.0*	18.6
O=C1NC(=O)N(Cc2ccccc2Cl)C(=O)/C1=C/c1cccs1	49.9*	10.9	29.3	39.2	-8.0
CCCCN1C(=O)NC(=O)C2(Cc3c(nc4ccccn4c3=O)N3CCc4ccccc4C32)C1=O (centres undefined)	-0.9	44.8*	4.7	10.0	-22.9
SMILES	KLK5 inh	Thrombin inh	FXIa inh	FXIIa inh	m-calpain inh
Cc1cc(N2CCCCC2)ccc1C=C1C(=O)N(C)C(=S)N(C)C1=O	-21.0	4.3	22.7	27.6	32.1
CC(C(=O)c1c[nH]c2ccccc12)N1CCN(C(=O)c2ccco2)CC1 (centres undefined)	3.2	0.5	6.1	12.7	6.3
COCCOC(=O)C1=C(N)OC(C)=C(C(=O)OC)C12C(=O)Nc1ccccc12 (centres undefined)	2.0	0.9	-3.0	5.9	2.8
O=C(CCc1nc(-c2ccccc2F)no1)N1CCC2(CC1)OCCO2	9.3	-7.0	0.8	3.0	-2.9
CC(C)N1CCC2(CC1)NC(CO)(CO)CO2	2.1	-0.4	19.9	28.6	-11.6
COc1cc2c(cc1/C=C/[N+](=O)[O-])OCO2	40.3*	16.5	41.6*	39.0	18.4
Cc1cc(N2CCCC2)ccc1C=C(C#N)C#N	48.3*	-9.3	31.3	36.2	22.8
COC1=CCC2([N+](=O)[O-])CN(C)CC1([N+](=O)[O-])C2 (centres undefined)	-4.3	-6.4	4.8	5.0	-14.0
O=C(COC(=O)c1cccc(O)c1)Nc1ccc(Cl)cc1C(=O)c1ccccc1	-10.6	-13.9	29.9	29.3	52.6*
CN1CCN(c2ncnc(Cl)c2N)CC1	33.0	1.1	30.4	102.5*	6.1
O=C(c1ccccc1)c1cn(CC(=O)N2CCCc3ccccc32)c2ccccc12	-13.4	-7.8	5.3	13.7	56.2*
CCOC(=O)N1CCN(C(C)C(=O)c2c[nH]c3ccccc23)CC1 (centres undefined)	0.2	1.2	-1.6	2.8	1.6
O=C(C1CC(c2ccc(Cl)c(Cl)c2)=NO1)N1CCC2(CC1)OCCO2 (centres undefined)	5.8	6.9	1.9	47.9*	-0.9
OC1(c2ccccc2F)CC2CCC(C1)N2CCN1CCOCC1 (centres undefined)	55.2*	22.6	32.9	-162.2	8.1
Nc1ccc(Cl)cc1C(=O)c1ccccc1Cl	-12.8	-6.1	2.0	8.7	5.5
CN(C)CCN=Cc1c(O)n(CCC2=CCCCC2)c(=O)[nH]c1=O	-16.8	-12.0	-7.4	5.9	-42.5
COc1ccc(NP(=O)(Nc2ccc(OC)cc2)Oc2ccccc2)cc1	-7.2	-13.5	-8.2	2.5	21.9
CN1C(=O)C(Cc2cccs2)C(=O)N(C)C1=O	-18.5	5.0	3.5	15.5	-8.2
CCCCC/C=C\C/C=C\C/C=C\C/C=C\CCCC(=O)Nc1ccc(O)cc1	·	·	·	·	63.2*
CC(C)(C)c1ccc(C(=O)C2CCCN(Cc3ccon3)C2)cc1 (centres undefined)	·	-0.5	-2.6	8.5	9.1
CCC(=O)c1c(O)n(C2CCCCCC2)c(=O)[nH]c1=O	46.3*	23.9	-3.0	20.4	18.5
COC(=O)C1C2c3ccccc3OC1(C)N=c1s/c(=C/c3cnn(C)c3)c(=O)n12 (centres undefined)	-1.1	-3.1	-2.8	-9.2	-19.1
CC[C@]12C=CCN3CCC4(c5cc(Br)c(OC)cc5N(C)C4[C@@](O)(C(=O)OC)[C@@H]1OC(C)=O)C32 (some centres undefined)	43.2*	27.7	21.3	28.0	19.0
O=C(O)CN1C(=O)CN=C(c2ccccn2)c2cc(Cl)ccc21	-4.9	-7.2	-1.6	-1.7	7.9
CNC(=O)Oc1cccc2ccccc12	42.5*	21.7	17.9	27.6	2.6
Cc1ccccc1-n1c(C)nc2ccccc2c1=O	23.7	7.9	36.3	25.1	25.6
Cc1nc2ccccc2n1C1CCN(Cc2nnnn2CCc2ccccc2)CC1	-1.9	-4.1	-13.5	42.9*	7.6
